Screening results deposited in PubChem by Broad Institute.
Ecoli rRNA inh – inhibits bacterial ribosomal RNA function over humanized ribosomes; GFP signal change (wild-type ribosome), % (no concentration beside the values); 350,000 tested, 1.6% active; AID 720706; E. coli WT GFP vs humanized-ribosome RFP mutants, fluorescence, 24 h; hits give low values; DMSO median 0, no signal -100;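 active = significant combined selectivity score with lowered wild-type GFP, culture density cut under 30%, mutant RFP and density less affected; inactive = any of these conditions unmet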
PvdQ inh – P. aeruginosa PvdQ acylase inhibition | 340,000 tested, 0.063% active | inhibition, % at 10 µM | AID 488965 | purified PvdQ acylase, fluorescence plate reader; in the data active = inhibition above about 30%, passing the limit was not always enough;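 also: 0% = vehicle neutral wells and 100% = reference inhibitor wells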
FN deposit inh – fibronectin deposition inhibition. AH1F fibroblasts, Alexa488-fibronectin deposition fluorescence, overnight. inhibition, % at 12.6 µM. 350,000 tested, 0.086% active;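 active = mean inhibition across replicates of 30% or more, regardless of how many single replicates reach that level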;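 also: positive control wells lacked labelled fibronectin entirely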
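Material: AH1F fibroblast monolayer depositing Alexa488-labelled fibronectin into matrix / Amount: 10000 AH1F cells per well / Signal: fluorescence 485/525 nm / Medium: DMEM, 2% serum / Compound: single dose, pinned / Incubation: 1 h cell adhesion before compound, then overnight fibronectin incubation / Reagent: Alexa488-FN, 24 nM final / Read-out: inhibition of fibronectin deposition signal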
ERp5 inh – blocks human ERp5 reductase activity on insulin; Q15084; ERp5 insulin aggregation, absorbance 650 nm, 90 min; inhibition, % at 9.99 µM; 350,000 tested, 0.05% active;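 active = mean replicate inhibition above about 25%, with every replicate also reaching it, limit read from the data, passing the limit was not always enough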
Target sequence (Q15084 whole entry, looked up): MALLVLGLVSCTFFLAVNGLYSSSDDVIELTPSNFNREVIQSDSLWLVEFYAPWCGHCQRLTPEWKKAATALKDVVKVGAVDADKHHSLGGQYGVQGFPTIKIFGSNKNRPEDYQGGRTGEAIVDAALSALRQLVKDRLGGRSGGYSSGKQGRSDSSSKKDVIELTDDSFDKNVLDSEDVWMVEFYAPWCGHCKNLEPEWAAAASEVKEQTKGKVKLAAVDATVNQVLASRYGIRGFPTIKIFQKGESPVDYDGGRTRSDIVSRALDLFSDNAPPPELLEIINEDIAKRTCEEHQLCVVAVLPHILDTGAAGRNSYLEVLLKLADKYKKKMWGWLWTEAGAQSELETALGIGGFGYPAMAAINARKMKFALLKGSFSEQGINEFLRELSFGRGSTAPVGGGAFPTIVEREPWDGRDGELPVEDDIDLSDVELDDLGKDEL
PDI inh – blocks human protein disulfide isomerase activity; PDI insulin aggregation turbidity, A650, 90 min; 350,000 tested, 0.052% active; inhibition, % at 10 µM;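 active = mean inhibition across replicates of 30% or more, whatever share of single replicates reach that level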
HIV Env fusion – blocks HIV Env-driven cell-cell fusion | HeLa-JRFL Env/CEM21 cell fusion, luciferase | 360,000 tested, 1.1% active | inhibition, % at 12.3 µM | AID 651610;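 active = mean replicate inhibition score of at least 50 and every replicate individually at or above 50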;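 also: 0% = plate neutral controls and 100% = maraviroc near 300 nM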
* = called active by the depositor; . = not tested or not shown; [ ] = dose if it differs, or a comment. The list is not random: actives were taken first. Their share in the collection is about 2.2%.

SMILES | Ecoli rRNA inh | PvdQ inh | FN deposit inh | ERp5 inh | PDI inh | HIV Env fusion
COc1ccc(CN(C)C[C@@H]2Oc3ccc(NC(=O)NC(C)C)cc3C(=O)N([C@H](C)CO)C[C@H]2C)cc1 | 3 | . | . | -2 | . | -7[16.7 µM]
CCCCCC(O)(c1ccc(OC)cc1)C(CN1CCOCC1)c1ccccc1 (configuration not stated) | -20 | 1 | -1 | 2 | 2 | 44
C[C@H](CO)N1C[C@H](C)[C@@H](CN(C)S(=O)(=O)c2ccc(Cl)cc2)Oc2ccc(NC(=O)Nc3ccccc3)cc2CC1=O | 1 | . | . | 1 | . | .
CCOC(=O)C1CCN(C2=C(NS(=O)(=O)c3ccc(Br)cc3)C(=O)c3ccccc3C2=O)CC1 | -38* | -8 | -26 | 1 | -2 | -14
C[C@@H]1CCCCO[C@@H](CN(C)Cc2ccc(C(F)(F)F)cc2)[C@@H](C)CN([C@@H](C)CO)C(=O)c2cc(NC(=O)NC3CCCCC3)ccc2O1 | 3 | . | . | 4 | . | 9[16.7 µM]
C[C@H]1CN([C@@H](C)CO)C(=O)CCCn2nncc2CO[C@H]1CN(C)C(=O)Nc1cccc(F)c1 | -1 | . | 0 | 1 | . | .
Cc1cccc(Oc2coc3cc(OC(=O)c4cncc(Br)c4)ccc3c2=O)c1 | -18* | -17 | -3 | -6 | -9 | 14
O=C(N/N=C/c1cc2c(cc1Cl)OCO2)c1cc(-c2ccccc2)n[nH]1 | -24* | 2 | . | 6 | -6 | -37
CCCC#Cc1cnc2c(c1)C(=O)N([C@H](C)CO)C[C@H](C)[C@@H](CN(C)C(=O)Nc1c(C)noc1C)O2 | 9 | . | -8 | 5 | . | 5[16.7 µM]
Cn1cnc(S(=O)(=O)N2CCCCN3[C@H](CO)[C@@H](c4ccc(-c5cccc(F)c5)cc4)[C@@H]3C2)c1 | 0 | . | . | 0 | . | .
COc1cccc(S(=O)(=O)Nc2ccc(C(=O)Nc3ccncc3)cc2)c1 | . | -14 | -1 | . | 16 | 20
Cc1ccc(-c2csc3nnc(SCC(=O)Nc4cccc(C)n4)n23)cc1 | . | -14 | 2 | . | -3 | 107*
CCN(CC(=O)Nc1cc(Cl)ccc1C)C(=O)C1CCN(c2ncnc3sc(C)c(C)c23)CC1 | -3 | . | -2 | 2 | 3 | 61*
CC(C)NC(=O)N[C@@H]1CC[C@H](CCNC(=O)C2CC2)O[C@@H]1CO | 2 | . | 2 | 2 | . | 7[16.7 µM]
c1ccc(CN2CCC(Nc3nc(-c4cccnc4)nc4ccccc34)CC2)cc1 | -33* | 11 | 2 | 5 | -4 | -13
Cc1nn(-c2ccccc2)c2c1C1(C(=O)N3c4c(cccc41)C(C)CC3(C)C)C(C#N)=C(N)O2 (configuration not stated) | -46* | -10 | . | 4 | 17 | .
O=C(CCN1C(=O)S/C(=C\C=C\c2ccccc2)C1=O)Nc1ccc(O)cc1 | -25* | -10 | 1 | -2 | -2 | -129
O=C(O)c1ccc(N/N=C/c2cn(Cc3ccc(F)cc3)c3ccccc23)cc1 | -34* | 10 | 4 | 3 | -1 | -49
CNC(=O)c1ccc(Nc2nnc(-c3ccc(C(N)=O)cc3)c3ccccc23)cc1 | 6 | 7 | -3 | -1 | -8 | 30
O=C(C[C@H]1C[C@@H]2c3cc(NC(=O)C4CCC4)ccc3O[C@@H]2[C@H](CO)O1)NCc1ccc2c(c1)OCO2 | -3 | . | -6 | -2 | . | -19[16.7 µM]
C[C@@H]1CN([C@H](C)CO)C(=O)c2cccc(NC(=O)Nc3ccc(C(F)(F)F)cc3)c2O[C@H]1CN(C)Cc1ccc(Cl)c(Cl)c1 | -3 | . | . | -11 | . | 38[16.7 µM]
NC(c1csc(NC(=O)Nc2ccccc2)n1)C1CCCCC1 (configuration not stated) | -15 | . | -1 | -2 | 1 | 57*
C[C@H]1CN([C@@H](C)CO)C(=O)c2cc(-c3ccc(F)cc3)cnc2O[C@H]1CN(C)Cc1ccc(F)cc1 | 0 | . | 0 | . | . | 12[16.7 µM]
COc1ccc(S(=O)(=O)N[C@H]2C=C[C@H](CC(=O)N3CCN(c4ccccc4)CC3)O[C@@H]2CO)cc1 | -3 | . | . | -6 | . | 59*[16.7 µM]
CCn1c2ccccc2c2cc(/C=N/NC(=O)c3ccncc3)ccc21 | -36* | -8 | 9 | -3 | 1 | -231
SMILES | Ecoli rRNA inh | PvdQ inh | FN deposit inh | ERp5 inh | PDI inh | HIV Env fusion
COc1ccc(N=C2S/C(=C\c3ccc(N4CCOCC4)o3)C(=O)N2CCc2c[nH]c3ccccc23)cc1 | . | -8 | . | . | 19 | .
O=C(CSc1nnnn1C1CCCCC1)NCCc1ccccc1 | -28* | -7 | . | 3 | -5 | .
COc1ccc(NC(=O)Nc2ccc3c(c2)C(=O)N([C@H](C)CO)C[C@@H](C)[C@H](CN(C)Cc2ccc4c(c2)OCO4)OCCCC[C@H](C)O3)cc1 | -5 | . | . | -5 | . | 13[16.7 µM]
CC1(C)C2CC=C(/C=N/NC(=S)NCCc3ccccc3)C1C2 (configuration not stated) | -36 | -10 | -3 | 2 | 1 | 67*
CO[C@@H]1CN(C)C(=O)c2ccc(NS(=O)(=O)c3cccc(C)c3)cc2OC[C@@H](C)N(Cc2cc(F)ccc2F)C[C@H]1C | 2 | . | -11 | 5 | . | 20[16.7 µM]
CO[C@@H](CN(C)S(=O)(=O)c1ccc(Cl)cc1)[C@@H](C)CN([C@H](C)CO)S(=O)(=O)c1cccc(Cl)c1 | 0 | . | 8 | 3 | . | 64*[16.7 µM]
NNC(=O)c1cccc(S(=O)(=O)Nc2cc(Cl)ccc2Cl)c1 | -20* | 7 | 5 | 2 | 11 | 1
CN1C(=O)c2ccccc2OC1(C)Cc1ccccc1 (configuration not stated) | -21* | 2 | -6 | -6 | 11 | 11
Cc1cccc(NC(=O)c2ccc(S(=O)(=O)N3CC(C)OC(C)C3)cc2)n1 (configuration not stated) | 5 | -7 | -3 | 0 | 7 | 56*
COc1ccc(S(=O)(=O)N(C)C[C@@H]2OCc3cn(nn3)CCCC(=O)N([C@@H](C)CO)C[C@@H]2C)cc1 | -1 | . | -7 | 1 | . | 11[16.7 µM]
Fc1ccc(OCc2nc(-c3ccncc3)n[nH]2)cc1 | 10 | -17 | 1 | -1 | -9 | 8
COCC(=O)Nc1ccc2c(c1)C(=O)N(C)C[C@H](OC)[C@H](C)CN(C(=O)c1ccccc1)[C@@H](C)CO2 | 1 | . | -6 | 10 | . | -22[16.7 µM]
COc1ccc(NC(=O)C2CCCN2S(=O)(=O)c2ccc3c(c2)CCC(=O)N3)cc1Cl (configuration not stated) | -2 | -3 | 5 | -12 | . | 85*
COc1ccc(S(=O)(=O)Nc2ccc3c(c2)C(=O)N([C@H](C)CO)C[C@H](C)[C@@H](CN(C)CC2CC2)O3)cc1 | 1 | . | 2 | 8 | . | .
COc1cccc(Nc2nc(-c3sc(NC(=O)c4ccco4)nc3C)cs2)c1 | -1 | -4 | -6 | -3 | -1 | 66*
Cc1ccc(S(=O)(=O)N[C@H]2CC[C@@H](CCn3cc(C4CC4)nn3)O[C@H]2CO)cc1 | -3 | . | -24 | -7 | . | -23[16.7 µM]
Cc1nc2ccccc2c(=O)n1NC(=O)c1c(O)c2c(n(CC(C)C)c1=O)CCCC2 | . | -14 | -13 | . | 4 | 11
Cc1sc2nc(C3CC3)nc(SCC(=O)N3CCCc4ccccc43)c2c1C | 8 | . | 3 | -6 | . | 2
CC(C)CC#Cc1cnc2c(c1)C(=O)N([C@@H](C)CO)C[C@@H](C)[C@H](CN(C)Cc1ccccc1F)O2 | -18 | . | -1 | -3 | . | 21[16.7 µM]
C[C@@H]1CN([C@@H](C)CO)C(=O)c2cccc(NC(=O)Nc3ccccc3)c2O[C@@H]1CN(C)C(=O)Nc1cccc2ccccc12 | 0 | . | 7 | -1 | . | .
